One assay deals with TLR7/8 (Homo sapiens, UniProt Q9NR97). Briefly: Human neutrophil ROS production, R848 stimulation. The class given is cell-based.
Assay [1] deals with T1, TLR7 (Mus musculus, UniProt P58681).
T1 sequence (P58681 27-1050): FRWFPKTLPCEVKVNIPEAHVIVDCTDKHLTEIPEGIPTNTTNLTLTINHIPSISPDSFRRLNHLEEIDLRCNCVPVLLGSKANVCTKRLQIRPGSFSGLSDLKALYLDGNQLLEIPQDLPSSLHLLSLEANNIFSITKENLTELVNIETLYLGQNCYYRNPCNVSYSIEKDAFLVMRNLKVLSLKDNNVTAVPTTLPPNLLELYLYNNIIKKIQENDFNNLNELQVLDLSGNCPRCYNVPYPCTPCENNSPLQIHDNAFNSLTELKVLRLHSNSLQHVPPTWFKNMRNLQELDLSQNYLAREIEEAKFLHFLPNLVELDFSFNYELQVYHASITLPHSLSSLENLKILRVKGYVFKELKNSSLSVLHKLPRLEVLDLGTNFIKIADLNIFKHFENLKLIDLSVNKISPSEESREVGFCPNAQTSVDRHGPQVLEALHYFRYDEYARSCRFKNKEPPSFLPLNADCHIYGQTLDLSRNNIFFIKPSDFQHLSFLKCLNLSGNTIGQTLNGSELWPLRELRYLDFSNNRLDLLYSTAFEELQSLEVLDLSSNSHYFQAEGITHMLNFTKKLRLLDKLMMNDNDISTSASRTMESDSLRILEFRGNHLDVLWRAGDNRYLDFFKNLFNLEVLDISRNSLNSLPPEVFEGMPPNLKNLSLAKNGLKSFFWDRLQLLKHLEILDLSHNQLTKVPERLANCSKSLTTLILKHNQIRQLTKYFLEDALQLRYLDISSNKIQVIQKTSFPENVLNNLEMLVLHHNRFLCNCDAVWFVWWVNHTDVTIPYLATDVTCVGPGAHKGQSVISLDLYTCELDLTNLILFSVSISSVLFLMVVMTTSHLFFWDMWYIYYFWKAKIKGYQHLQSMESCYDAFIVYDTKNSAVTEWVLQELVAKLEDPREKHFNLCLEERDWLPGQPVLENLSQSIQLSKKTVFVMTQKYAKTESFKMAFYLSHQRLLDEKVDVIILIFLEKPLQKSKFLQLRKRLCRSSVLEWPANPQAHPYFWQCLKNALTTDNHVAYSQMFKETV
Briefly: Acute cytokine release in vivo assay, TLR7 agonist. To be noted: 129/Sv mice; single p.o. dose 1.5 or 15 mg/kg. The gist of the method: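 129/Sv mice (5 per group) got test compound orally in 0.5% methylcellulose/0.5% Tween-80, or vehicle alone. At 1 h they were injected i.v. with the TLR agonist (line 1: 20 μg R0006; line 2: CpG1585), each pre-complexed with 140 μg DOTAP in HBSS. At 3 h, EDTA blood was taken. Plasma IFN-α (both lines) and TNF were measured by ELISA, single technical replicate per mouse. Serum drug levels were measured by LC-MS/MS.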

Another assay has as its target murine TLR7 (Mus musculus, UniProt P58681). Nature of the assay: Murine whole blood assay, ssRNA-induced IFN-α and TNF. The class given is cell-based. In outline:
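Fresh human blood or 129/Sv mouse blood was taken into citrate and diluted 1:1 with RPMI1640. It was pre-incubated 30 min at 37°C, 5% CO2 with increasing concentrations of test compound or 0.25% v/v DMSO (final). Blood was then stimulated with TLR agonists at doses from earlier work, or with R848 (3 μM), and cytokines were quantified. Viability was checked by ATPlite luminescence.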

For a further assay, the target named is TLR1/2 (Homo sapiens, UniProt O60603+Q15399). Briefly: Ramos Blue reporter B cell line, Pam3CSK4 stimulation. The class given is cell-based. The conditions noted are these: Ramos cells; up to 10 μM; n = 4, data not shown. The gist of the method:
(§1)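 Ramos Blue B reporter cells were pre-treated 30 min at 37°C, 5% CO2 with increasing concentrations of test compound or 0.25% v/v DMSO. They were then stimulated with the respective agonist, and reporter activity was read.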

The target of assay [2] is T2, TLR7 (Homo sapiens, UniProt Q9NYK1).
T2 sequence (Q9NYK1 27-1049): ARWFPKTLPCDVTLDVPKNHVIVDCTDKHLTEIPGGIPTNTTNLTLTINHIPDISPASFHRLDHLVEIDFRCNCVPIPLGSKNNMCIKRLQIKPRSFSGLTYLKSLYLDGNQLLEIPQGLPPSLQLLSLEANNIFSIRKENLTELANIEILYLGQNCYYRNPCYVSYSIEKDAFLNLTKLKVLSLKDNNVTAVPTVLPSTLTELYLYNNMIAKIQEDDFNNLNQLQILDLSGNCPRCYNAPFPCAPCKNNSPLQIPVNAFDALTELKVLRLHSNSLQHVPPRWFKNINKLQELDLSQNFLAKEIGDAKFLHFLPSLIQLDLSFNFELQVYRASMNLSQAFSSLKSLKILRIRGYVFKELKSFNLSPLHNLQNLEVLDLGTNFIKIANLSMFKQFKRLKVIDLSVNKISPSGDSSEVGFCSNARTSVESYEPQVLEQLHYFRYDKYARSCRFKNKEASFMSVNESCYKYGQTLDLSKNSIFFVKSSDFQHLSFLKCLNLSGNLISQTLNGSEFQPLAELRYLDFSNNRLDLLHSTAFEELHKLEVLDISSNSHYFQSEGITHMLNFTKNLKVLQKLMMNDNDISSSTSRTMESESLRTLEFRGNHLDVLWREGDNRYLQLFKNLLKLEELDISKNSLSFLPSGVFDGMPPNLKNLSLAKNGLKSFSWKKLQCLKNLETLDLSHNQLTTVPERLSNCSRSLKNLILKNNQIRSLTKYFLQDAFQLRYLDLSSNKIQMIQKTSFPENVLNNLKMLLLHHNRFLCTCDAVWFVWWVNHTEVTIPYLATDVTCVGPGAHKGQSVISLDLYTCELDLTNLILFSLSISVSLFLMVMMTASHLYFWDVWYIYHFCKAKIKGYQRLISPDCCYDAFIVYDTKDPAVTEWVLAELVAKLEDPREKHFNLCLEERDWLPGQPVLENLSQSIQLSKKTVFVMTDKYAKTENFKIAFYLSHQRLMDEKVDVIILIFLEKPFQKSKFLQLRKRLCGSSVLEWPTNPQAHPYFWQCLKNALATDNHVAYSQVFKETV
Briefly: Ramos Blue NF-κB/AP-1 reporter B cell line, TLR7 stimulation. The class given is cell-based. The conditions noted are these: Ramos cells, mean ± SD. The gist of the method:
as §1

Another assay deals with B cell receptor. Briefly: B cell receptor-mediated activation in human blood. The conditions noted are these: up to 16 μM; n = 2, data not shown. The class given is cell-based. In outline: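 Heparinized human blood was given a 3-fold serial dilution of test compound, top 16 μM, for 1.5 h at 37°C. B cells were then activated with 50 μg/mL anti-human IgM for 20 min at 37°C. Samples were lysed/fixed and permeabilized, then stained for pAkt([…]) and CD20. Readout was by flow cytometry.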

This is an account of results in paper PMC10213863 (Cell Reports Medicine, 2023).

Like-named read-outs stand apart in the source and are kept apart here.

TLR7/8, sequence (Q9NR97 27-1041): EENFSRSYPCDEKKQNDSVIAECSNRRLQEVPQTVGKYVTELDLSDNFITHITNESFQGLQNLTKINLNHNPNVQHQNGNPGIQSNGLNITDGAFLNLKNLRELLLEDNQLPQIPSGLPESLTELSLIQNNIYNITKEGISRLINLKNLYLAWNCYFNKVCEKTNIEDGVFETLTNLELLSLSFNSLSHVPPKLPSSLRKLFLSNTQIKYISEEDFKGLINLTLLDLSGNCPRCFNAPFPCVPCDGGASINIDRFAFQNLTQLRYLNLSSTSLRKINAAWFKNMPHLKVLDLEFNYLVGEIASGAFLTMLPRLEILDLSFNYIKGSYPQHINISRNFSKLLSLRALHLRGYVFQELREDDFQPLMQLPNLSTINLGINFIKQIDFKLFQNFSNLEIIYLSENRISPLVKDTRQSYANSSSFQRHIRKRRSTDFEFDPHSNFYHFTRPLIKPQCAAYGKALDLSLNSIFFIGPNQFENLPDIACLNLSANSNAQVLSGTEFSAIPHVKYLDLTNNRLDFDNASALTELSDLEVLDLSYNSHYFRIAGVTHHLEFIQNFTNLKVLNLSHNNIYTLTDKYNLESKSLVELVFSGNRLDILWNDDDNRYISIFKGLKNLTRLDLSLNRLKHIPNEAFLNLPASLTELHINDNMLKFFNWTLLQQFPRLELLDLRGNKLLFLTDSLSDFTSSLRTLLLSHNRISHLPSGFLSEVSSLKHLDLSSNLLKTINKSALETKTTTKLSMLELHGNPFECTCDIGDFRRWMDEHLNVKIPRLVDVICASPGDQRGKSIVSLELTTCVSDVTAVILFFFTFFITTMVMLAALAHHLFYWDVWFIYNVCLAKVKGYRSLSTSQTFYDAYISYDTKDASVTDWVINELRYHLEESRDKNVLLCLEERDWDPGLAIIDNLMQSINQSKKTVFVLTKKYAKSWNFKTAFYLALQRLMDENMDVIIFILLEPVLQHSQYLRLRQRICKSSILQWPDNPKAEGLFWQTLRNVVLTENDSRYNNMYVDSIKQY
TLR1/2, sequence (Q15399 25-786): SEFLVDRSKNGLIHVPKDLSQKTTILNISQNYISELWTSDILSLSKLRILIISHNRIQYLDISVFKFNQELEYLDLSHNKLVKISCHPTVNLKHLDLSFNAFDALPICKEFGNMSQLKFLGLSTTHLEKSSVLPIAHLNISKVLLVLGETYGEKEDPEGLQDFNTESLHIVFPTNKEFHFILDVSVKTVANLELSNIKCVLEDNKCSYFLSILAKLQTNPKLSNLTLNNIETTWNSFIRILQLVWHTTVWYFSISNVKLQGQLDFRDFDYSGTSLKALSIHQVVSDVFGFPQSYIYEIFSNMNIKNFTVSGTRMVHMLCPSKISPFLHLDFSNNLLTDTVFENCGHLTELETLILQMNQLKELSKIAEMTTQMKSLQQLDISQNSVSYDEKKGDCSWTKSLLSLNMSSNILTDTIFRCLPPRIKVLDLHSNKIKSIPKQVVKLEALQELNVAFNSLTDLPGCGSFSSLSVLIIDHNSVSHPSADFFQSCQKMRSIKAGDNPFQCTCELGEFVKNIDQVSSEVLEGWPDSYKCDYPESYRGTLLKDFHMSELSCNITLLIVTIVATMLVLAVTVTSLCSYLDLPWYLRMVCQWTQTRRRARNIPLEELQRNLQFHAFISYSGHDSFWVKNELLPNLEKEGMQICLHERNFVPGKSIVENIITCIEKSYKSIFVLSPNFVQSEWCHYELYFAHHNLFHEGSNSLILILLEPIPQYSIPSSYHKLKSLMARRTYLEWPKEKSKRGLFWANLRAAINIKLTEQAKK
TLR1/2, sequence (O60603 21-784): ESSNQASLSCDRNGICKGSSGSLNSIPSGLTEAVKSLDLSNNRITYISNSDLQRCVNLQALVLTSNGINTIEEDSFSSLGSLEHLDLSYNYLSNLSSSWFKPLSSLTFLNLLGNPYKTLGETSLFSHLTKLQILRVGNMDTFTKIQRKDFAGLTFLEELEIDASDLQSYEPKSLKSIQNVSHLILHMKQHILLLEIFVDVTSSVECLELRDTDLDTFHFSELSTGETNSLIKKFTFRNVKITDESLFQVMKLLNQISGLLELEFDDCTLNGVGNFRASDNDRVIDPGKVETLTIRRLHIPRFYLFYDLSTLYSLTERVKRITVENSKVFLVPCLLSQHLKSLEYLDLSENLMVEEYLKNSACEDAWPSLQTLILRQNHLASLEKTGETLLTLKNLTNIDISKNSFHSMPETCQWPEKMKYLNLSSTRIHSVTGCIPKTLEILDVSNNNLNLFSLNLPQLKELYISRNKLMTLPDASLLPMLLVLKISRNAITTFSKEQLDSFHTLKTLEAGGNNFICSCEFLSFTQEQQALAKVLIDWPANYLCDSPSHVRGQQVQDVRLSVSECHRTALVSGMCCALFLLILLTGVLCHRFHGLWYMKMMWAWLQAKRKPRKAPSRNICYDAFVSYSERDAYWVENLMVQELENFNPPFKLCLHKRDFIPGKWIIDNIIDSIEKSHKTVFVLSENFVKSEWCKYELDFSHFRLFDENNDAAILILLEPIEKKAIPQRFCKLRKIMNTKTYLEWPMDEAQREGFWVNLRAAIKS

Usually IC50 stands for the concentration at which inhibition is half-maximal. In the case of `Cc1cc(N2CCc3c(c(C)nn3CC34CCC(NC(=O)[C@@H]5COCCN5)(CC3)CC4)C2)c2cnn(C)c2n1` [MHV370, (S)-N-(4-((5-(1,6-dimethyl-1H-pyrazolo[3,4-b]pyridin-4-yl)-3-methyl-4,5,6,7-tetrahydro-1H-pyrazolo[4,3-c]pyridin-1-yl)methyl)bicyclo[2.2.2]octan-1-yl)morpholine-3-carboxamide], the concentration for half-maximal inhibition (IC50) was 3.8 ± 0.8 nM against TLR7/8; 58 ± 10 nM against murine TLR7 (IC50, TLR7 (ssRNA-IFN-α), mouse blood, mean ± SEM (n)); 15 ± 10 nM against TLR7 [2] (IC50, CL307-driven reporter gene activity, CL307); 7 ± 0.1 nM at TLR7 [2] (read-out: IC50, R848-driven reporter gene activity, R848). Also, on TLR7 [1], the “TLR7-dependent IFN-α and TNF production in plasma” value was “efficiently inhibited”. For the same molecule, at murine TLR7 (mouse vs human whole blood), the “potency on mouse whole blood relative to human whole blood (fold lower)” value is listed as “about 10 fold”. Also, the “interference with TLR1/2-driven activity” value on TLR1/2 is “did not interfere”. For the same molecule, the “activation of B cell responses via the B cell receptor” value with B cell receptor is reported as “unaffected”.
